ChEMBL document CHEMBL3259592, “Synthesis and structure-activity relationship of dihydrobenzofuran derivatives as novel human GPR119 agonists” (Bioorg Med Chem Lett, 2014)
Calls of active or inactive are those of the source. The rule behind the calls is not given here.

What was measured:
[1] = biological target: Glucose-dependent insulinotropic receptor (Homo sapiens) (UniProt Q8TDV5); assay: Agonist activity at human GPR119 expressed in HEK293 cells co-expressing Flp-In-T-Rex assessed as cAMP accumulation after 60 mins
[2] = biological target: T1, Glucose-dependent insulinotropic receptor (Homo sapiens, UniProt Q8TDV5); assay: Agonist activity at human GPR119 expressed in HEK293 cells co-expressing Flp-In-T-Rex assessed as cAMP accumulation after 60 mins; type: functional, cell-based
T1 sequence (Q8TDV5 whole entry): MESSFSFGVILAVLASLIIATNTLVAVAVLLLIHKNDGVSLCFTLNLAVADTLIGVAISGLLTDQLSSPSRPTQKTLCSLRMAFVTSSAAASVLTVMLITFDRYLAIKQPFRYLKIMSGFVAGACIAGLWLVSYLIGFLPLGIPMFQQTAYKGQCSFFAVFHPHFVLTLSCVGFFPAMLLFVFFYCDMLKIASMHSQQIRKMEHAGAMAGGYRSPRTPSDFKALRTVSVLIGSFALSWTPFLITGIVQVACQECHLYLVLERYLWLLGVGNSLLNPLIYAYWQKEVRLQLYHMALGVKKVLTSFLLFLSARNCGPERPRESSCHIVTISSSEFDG
Method in brief: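 Tetracycline-inducible human GPR119 cell line, plated at 7.5 × 10⁵ cells/well 24 h before assay in DMEM with 10% FBS and 1 ng/ml tetracycline. Medium was then swapped for PBS assay buffer containing 25 mM HEPES (pH 7.4), 12 mM glucose, 0.01% FAF-BSA and 0.1 mM IBMX. Cells were exposed to compound for 60 min, then lysed. cAMP was read by enzyme fragment complementation fluorescence; EC50 and Emax reported.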

[3] = biological target: T2, Glucose-dependent insulinotropic receptor (Homo sapiens) (UniProt Q8TDV5); assay: Intrinsic activity at human GPR119 expressed in HEK293 cells co-expressing Flp-In-T-Rex assessed as cAMP accumulation after 60 mins relative to propan-2-yl 4-({6-[(2-fluoro-4-methanesulfonylphenyl)amino]pyrimidin-4-yl}oxy)piperidine-1-carboxylate; type: functional, cell-based
T2 sequence (whole entry): T1 sequence (Q8TDV5 whole entry)
Method in brief: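 Tetracycline-inducible human GPR119 cells plated 7.5 × 10⁵/well 24 h ahead in growth medium (DMEM, 10% FBS) with 1 ng/ml tetracycline. Compound exposure 60 min, then lysis; cAMP read by enzyme fragment complementation fluorescence. EC₅₀ and Emax derived.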

[4] = Metabolic stability in mouse liver microsomes assessed as compound remaining after 10 mins; type: ADME; conditions: read-out: Stability
[5] = Metabolic stability in human liver microsomes assessed as compound remaining after 10 mins; type: ADME; conditions: read-out: Stability
[6] = Aqueous solubility of the compound at pH 6.5; type: physicochemical
[7] = biological target: T3, Nuclear receptor subfamily 1 group I member 2 (Homo sapiens, UniProt O75469); assay: Transactivation of PXR (unknown origin)
T3 sequence (O75469 whole entry): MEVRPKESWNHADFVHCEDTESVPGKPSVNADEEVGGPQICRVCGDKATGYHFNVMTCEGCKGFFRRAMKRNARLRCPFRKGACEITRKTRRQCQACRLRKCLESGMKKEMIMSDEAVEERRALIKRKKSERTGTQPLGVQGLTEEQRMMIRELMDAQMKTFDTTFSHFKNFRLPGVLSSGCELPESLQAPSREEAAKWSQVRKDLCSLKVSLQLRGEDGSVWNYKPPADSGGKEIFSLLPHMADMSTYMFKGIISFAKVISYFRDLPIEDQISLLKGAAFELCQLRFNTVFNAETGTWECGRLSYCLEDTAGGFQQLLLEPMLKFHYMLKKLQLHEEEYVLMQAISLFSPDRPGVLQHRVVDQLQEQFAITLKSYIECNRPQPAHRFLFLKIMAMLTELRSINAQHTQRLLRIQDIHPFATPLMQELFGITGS

[8] = Inhibition of CYP450 (unknown origin); type: ADME; conditions: human
[9] = Permeability of the compound by PAMPA; type: physicochemical

SMILES: CCCS(=O)(=O)N1CC=C(c2ccc3c(c2)CC(C2CCN(Cc4ccccc4)CC2)O3)CC1 (racemic)
- Activity [1]: Active
- EC50 [2]: 521 nM
- Emax [3]: 88%

SMILES: CCCS(=O)(=O)N1CC=C(c2ccc3c(c2)CC(C2CCN(C(=O)OC(C)C)CC2)O3)CC1 (racemic)
- Activity [1]: Active
- remaining at 10 min [4]: 12%
- EC50 [2]: 103 nM
- Emax [3]: 61%
- remaining at 10 min [5]: 10%

SMILES: CCCS(=O)(=O)N1CC=C(c2ccc3c(c2)CC(C2CCN(S(=O)(=O)CCC)CC2)O3)CC1 (racemic)
- Activity [1]: Active
- EC50 [2]: 1000 nM
- Emax [3]: 43%

SMILES: CCCS(=O)(=O)N1CC=C(c2ccc3c(c2)CC(C2CCN(C(=O)OC4CCCCC4)CC2)O3)CC1 (racemic)
- Activity [1]: Active
- EC50 [2]: 51 nM
- Emax [3]: 56%

SMILES: CCCS(=O)(=O)N1CC=C(c2ccc3c(c2)CC(C2CCN(c4ncc(Cl)cn4)CC2)O3)CC1 (racemic)
- Activity [1]: Active
- remaining at 10 min [4]: 45%
- EC50 [2]: 78 nM
- Emax [3]: 88%
- remaining at 10 min [5]: 48%

SMILES: CCCS(=O)(=O)N1CC=C(c2ccc3c(c2)CC(C2CCN(c4ncc(C(F)(F)F)cn4)CC2)O3)CC1 (racemic)
- Activity [1]: Active
- solubility ([6]; buffer): Insoluble
- EC50 [2]: 14 nM
- Emax [3]: 118%
- remaining at 10 min [5]: 58%

SMILES: CCCS(=O)(=O)N1CC=C(c2ccc3c(c2)CC(C2CCN(c4ncc(C5CC5)cn4)CC2)O3)CC1 (racemic)
- Activity [1]: Active
- remaining at 10 min [4]: 3%
- EC50 [2]: 67 nM
- Emax [3]: 85%
- remaining at 10 min [5]: 58%

SMILES: CCCS(=O)(=O)N1CC=C(c2ccc3c(c2)CC(C2CCN(c4ccc(C(F)(F)F)cn4)CC2)O3)CC1 (racemic)
- Activity [1]: Active
- remaining at 10 min [4]: 46%
- EC50 [2]: 34 nM
- Emax [3]: 99%
- remaining at 10 min [5]: 47%

SMILES: CCCc1cnc(N2CCC(C3Cc4cc(C5=CCN(S(=O)(=O)CCC)CC5)ccc4O3)CC2)nc1 (racemic)
- Activity [1]: Active
- remaining at 10 min [4]: 58%
- EC50 [2]: 82 nM
- Emax [3]: 107%
- remaining at 10 min [5]: 71%

SMILES: CCCc1cnc(N2CCC(C3Cc4cc(-c5ccc(S(C)(=O)=O)cc5F)ccc4O3)CC2)nc1 (racemic)
- EC50 [2]: 541 nM
- Emax [3]: 53%

SMILES: CCCc1cnc(N2CCC(C3Cc4cc(N5CCN(S(=O)(=O)CCC)CC5)ccc4O3)CC2)nc1 (racemic)
- remaining at 10 min [4]: 44%
- EC50 [2]: 544 nM
- Emax [3]: 74%
- remaining at 10 min [5]: 82%

SMILES: CCCc1cnc(N2CCC(C3Cc4cc(C5CCN(S(=O)(=O)CCC)CC5)ccc4O3)CC2)nc1 (racemic)
- remaining at 10 min [4]: 52%
- EC50 [2]: 386 nM
- Emax [3]: 43%
- remaining at 10 min [5]: 70%

SMILES: CCCc1cnc(N2CCC(C3Cc4c(ccc(C5=CCN(S(=O)(=O)CCC)CC5)c4F)O3)CC2)nc1 (racemic)
- solubility ([6]; aqueous, read-out: solubility): < 1 µg/mL
- Activity [7]: Not Active
- inhibition (INH) [8]: Not Active
- remaining at 10 min [4]: 78%
- EC50 [2]: 5 nM
- Emax [3]: 123%
- remaining at 10 min [5]: 87%
- permeability [9]: permeable

SMILES: CCCc1cnc(N2CCC(C3Cc4cc(C5=CCN(S(=O)(=O)CCC)CC5)cc(F)c4O3)CC2)nc1 (racemic)
- remaining at 10 min [4]: 74%
- EC50 [2]: 62 nM
- Emax [3]: 93%
- remaining at 10 min [5]: 97%

SMILES: CCCc1cnc(N2CCC(C3Cc4c(F)c(C5=CCN(S(=O)(=O)CCC)CC5)cc(F)c4O3)CC2)nc1 (racemic)
- solubility ([6]; aqueous, read-out: solubility): < 1 µg/mL
- Activity [7]: Not Active
- inhibition (INH) [8]: Not Active
- remaining at 10 min [4]: 80%
- EC50 [2]: 2 nM
- Emax [3]: 119%
- remaining at 10 min [5]: 78%
- permeability [9]: permeable

SMILES: CCCc1cnc(N2CCC(C3(C)Cc4cc(C5=CCN(S(=O)(=O)CCC)CC5)ccc4O3)CC2)nc1 (racemic)
- remaining at 10 min [4]: 52%
- EC50 [2]: 70 nM
- Emax [3]: 48%
- remaining at 10 min [5]: 68%

SMILES: CCCc1cnc(N2CCC(C3Cc4cc(C5=CCN(S(=O)(=O)CCCO)CC5)cc(F)c4O3)CC2)nc1 (racemic)
- remaining at 10 min [4]: 60%
- EC50 [2]: 122 nM
- Emax [3]: 92%
- remaining at 10 min [5]: 100%

SMILES: CCCc1cnc(N2CCC(C3Cc4cc(C5=CCN(S(=O)(=O)CCCCO)CC5)cc(F)c4O3)CC2)nc1 (racemic)
- remaining at 10 min [4]: 59%
- EC50 [2]: 60 nM
- Emax [3]: 98%
- remaining at 10 min [5]: 73%

SMILES: CCCc1cnc(N2CCC(C3Cc4c(F)c(C5=CCN(S(=O)(=O)CCCO)CC5)cc(F)c4O3)CC2)nc1 (racemic)
- remaining at 10 min [4]: 82%
- EC50 [2]: 16 nM
- Emax [3]: 86%
- remaining at 10 min [5]: 89%

SMILES: CCCc1cnc(N2CCC(C3Cc4c(F)c(C5=CCN(S(=O)(=O)CCC(C)(C)O)CC5)cc(F)c4O3)CC2)nc1 (racemic)
- remaining at 10 min [4]: 61%
- EC50 [2]: 101 nM
- Emax [3]: 82%
- remaining at 10 min [5]: 55%

SMILES: CCCc1cnc(N2CCC(C3(C)Cc4cc(C5=CCN(S(=O)(=O)CCCO)CC5)ccc4O3)CC2)nc1 (racemic)
- remaining at 10 min [4]: 42%
- EC50 [2]: 78 nM
- Emax [3]: 78%
- remaining at 10 min [5]: 72%

SMILES: CCCc1cnc(N2CCC(C3(C)Cc4cc(C5=CCN(S(=O)(=O)CCCCO)CC5)ccc4O3)CC2)nc1 (racemic)
- remaining at 10 min [4]: 70%
- EC50 [2]: 28 nM
- Emax [3]: 67%
- remaining at 10 min [5]: 67%
